NS3 helicase inh: HCV NS3 helicase inhibition | AID 1800 | inhibition, % at 10.9 µM | 290,000 tested, 0.56% active | NS3 helicase DNA unwinding, Cy5 molecular beacon fluorescence;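 active = inhibition above the mean of all tested compounds plus 3 SD, set per campaign, cut at about 35% in these data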;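 note: 0% = DMSO wells and 100% = thioflavine S control wells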
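assay system = NS3 helicase fragment of HCV | buffer or medium = MOPS pH 6.5, MgCl2, DTT, Tween20, BSA | timing = 60 min unwinding reaction at 25 °C after ATP addition | signal = Cy5 beacon fluorescence read at start and 1 h | read-out basis = % inhibition of unwinding | control set = low DMSO, high thioflavine S at 110 µM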
T cruzi repl: blocks replication of Trypanosoma cruzi. T. cruzi beta-gal in NIH3T3, luminescence, 90 h. inhibition, % (concentration not given with the values). 300,000 tested, 1.4% active. AID 1885;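 active = mean inhibition across valid replicates above about 55%, limit read from the data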;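 note: signal also drops with host cell toxicity which is not excluded here; 0% = plate median of DMSO wells and 100% = zero luminescence signal; higher percent means less beta-gal luminescence so fewer parasites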
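Material: NIH/3T3 host cells with β-galactosidase reporter T. cruzi; Input: 5,000 host fibroblasts per well; Medium: DMEM, 2% fetal bovine serum; Compound: 50 nL DMSO compound solution per well; Schedule: 3 h host attachment, then at least 90 h co-culture; Detection: luminescent β-galactosidase signal after 60 min lysis.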
MEKK2 WT-MEK5: raises or lowers MEK5 binding to wildtype human MEKK2 PB1 domain | bead flow cytometry, Alexa488-MEK5 binding to MEKK2 WT; actives lie on both sides | binding response (% of control), % at 10 µM | 290,000 tested, 1.1% active; in the data active = binding response below about 67% or above about 130%
MEKK2mut PB1 HTS: signal of MEK5 binding to mutant human MEKK2 PB1 domain; percent response, % at 10 µM; AID 1530; 290,000 tested, 0.35% active; bead flow cytometry, Alexa488-MEK5 binding to MEKK2 mutant; in the data active = percent response above about 24%, passing the limit was not always enough
DNA FID counter: counter-screen for HCV NS3 helicase inhibitors: DNA intercalator displacement. inhibition, % at 7.9 µM. DNA fluorescent intercalator displacement, fluorescence. 290,000 tested, 0.17% active. AID 1845; in the data active = inhibition above about 37%;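 note: 0% = vehicle and 100% = reference compound; higher means more ethidium bromide displaced from hairpin DNA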
MEKK3 PB1 HTS: modulators (inhibitors or enhancers) of MEK5 binding to human MEKK3 PB1 domain | bead-based flow cytometry, Alexa488-MEK5 binding to MEKK3; actives lie on both sides; 0 = blocked by unlabeled MEK5, 100 = vehicle | binding response (% of control), % at 10 µM | 290,000 tested, 1.4% active;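 active = binding response more than 3 SD above or below the average of its plate-row segment, actives on both sides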;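 note: Alexa488 bead fluorescence after subtracting the streptavidin-only scavenger bead signal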
Target sequence (Q99759 whole entry, looked up, the tested form may be a part): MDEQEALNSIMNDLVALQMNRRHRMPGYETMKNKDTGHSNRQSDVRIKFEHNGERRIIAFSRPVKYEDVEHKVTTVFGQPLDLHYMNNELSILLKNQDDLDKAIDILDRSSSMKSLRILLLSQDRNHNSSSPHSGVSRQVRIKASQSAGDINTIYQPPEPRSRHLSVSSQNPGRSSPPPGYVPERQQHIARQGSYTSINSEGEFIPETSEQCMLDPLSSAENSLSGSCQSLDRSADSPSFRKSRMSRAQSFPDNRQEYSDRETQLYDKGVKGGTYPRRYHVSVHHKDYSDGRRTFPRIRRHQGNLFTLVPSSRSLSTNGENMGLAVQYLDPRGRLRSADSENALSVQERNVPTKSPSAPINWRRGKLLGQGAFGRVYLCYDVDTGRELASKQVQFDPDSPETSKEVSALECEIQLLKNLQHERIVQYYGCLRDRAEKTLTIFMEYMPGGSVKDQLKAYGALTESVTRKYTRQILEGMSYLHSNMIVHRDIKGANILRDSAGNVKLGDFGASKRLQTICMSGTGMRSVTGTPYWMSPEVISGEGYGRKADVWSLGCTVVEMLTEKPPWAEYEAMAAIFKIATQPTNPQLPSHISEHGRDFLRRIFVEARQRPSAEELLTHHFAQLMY
MEKK2wt confirm: raises or lowers MEK5 binding to wildtype human MEKK2, retest; AID 1892; 5,900 tested, 2.4% active; shares compounds with MEKK3 PB1 HTS; bead flow cytometry, Alexa488-MEK5 binding to MEKK2 WT; actives lie on both sides; binding response (% of control), % at 10 µM; in the data active = binding response below about 16% or above about 210%; inactive = in between
MEKK2mut confirm: signal of MEK5 binding to mutant human MEKK2, retest | shares compounds with MEKK3 PB1 HTS | bead flow cytometry, Alexa488-MEK5 binding to MEKK2 mutant | percent response, % at 10 µM | 5,900 tested, 2% active | AID 1893; in the data active = percent response mostly above about 71%, no sharp cut-off; inactive = mostly below about 38%;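 note: higher means compound restores mutant binding toward wildtype level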
MEKK3 confirm: MEKK3-MEK5 PB1 inhibition, single concentration confirmation. bead flow cytometry, Alexa488-MEK5 binding to MEKK3; hits give low values. shares compounds with MEKK3 PB1 HTS. AID 1894. 5,900 tested, 1.8% active. binding response (% of control), % at 10 µM;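 active = binding response below 72% of control, or above a set upper limit, though filed actives all read lower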;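 note: 100% = DMSO only wells and 0% = binding blocked by excess unlabeled MEK5; lower values mean stronger disruption of MEK5 binding to MEKK3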
An asterisk follows results filed as active; x = not tested or not shown; ! = a repeat was not active; [ ] = remark or other dose. Only some compounds are listed: those with a hit (about 4.1% of all), similar ones and a draw of the others.

SMILES | NS3 helicase inh | T cruzi repl | MEKK2 WT-MEK5 | MEKK2mut PB1 HTS | DNA FID counter | MEKK3 PB1 HTS | MEKK2wt confirm | MEKK2mut confirm | MEKK3 confirm
c1ccc(Nc2c(-c3ccco3)nc3ccccn23)cc1 | 3.2 | -6.3 | 98.0 | -1.0 | -6.7 | 102.0 | x | x | x
O=C(NCCN1CCCC1)c1ccc(Cn2c(=S)[nH]c3ccc(Br)cc3c2=O)cc1 | -24.7 | 13.2 | 104.0 | -1.0 | 1.9 | 102.0 | x | x | x
COC(=O)c1ccc(CSc2nnc(Nc3cccc(OC)c3)s2)o1 | -3.5 | -8.2 | 107.0 | 4.0 | -19.2 | 97.0 | x | x | x
Cc1ccc(C)c2[nH]c(=O)c(CN(CC3CCCO3)C(=S)NCc3ccco3)cc12 (stereo unspecified) | 11.5 | 25.0 | 116.0 | 29.0 | -22.6 | 129.0* | 101.0 | 5.0 | 104.0
O=C(/C=C/c1ccco1)N(Cc1ccc(F)cc1)C1CCS(=O)(=O)C1 (stereo unspecified) | 11.5 | -17.0 | 63.0*[inhibitor] | -17.0 | -13.9 | 59.0*[inhibitor] | 97.0 | -1.0 | 98.0
COCC(=O)NCc1ccc2c(c1)cc(C)n2C | -0.4 | 2.8 | 92.0 | -1.0 | -7.3 | 92.0 | x | x | x
CC(=O)Nc1ccc(S(=O)(=O)N[C@@H](C)C(=O)OCc2ccc(Cl)cc2)cc1 | 6.5 | 0.9 | 107.0 | 0.0 | -7.0 | 144.0* | 107.0 | 0.0 | 102.0
CC(=O)NC(Cc1ccccc1)C(=O)N1CCN(C(=O)c2ccco2)CC1 (stereo unspecified) | -0.2 | -14.2 | 93.0 | -6.0 | -3.8 | 93.0 | x | x | x
CCN(CC)S(=O)(=O)c1ccc(NC(=O)c2cccc3c2C(=O)N(CCOC)C3)cc1 | 12.2 | 6.2 | 108.0 | 0.0 | 0.9 | 132.0* | 102.0 | -5.0 | 101.0
Cc1cc(-c2nn(-c3ccccc3F)cc2CNCCc2cnc[nH]2)c(C)s1 | -36.5 | 28.5 | 148.0* | 39.0 | 8.6 | 112.0 | 130.0 | 17.0 | 106.0
COc1ccc(C(CNC(=O)c2oc3ccc(Br)cc3c2C)N2CCCCC2)cc1 (stereo unspecified) | -29.8 | 54.6* | 153.0* | -4.0 | -2.1 | 109.0 | 156.0 | 39.0 | 112.0
CCCOc1ccc(CCC(=O)N/N=C/c2ccc([N+](=O)[O-])o2)cc1 | 2.5 | 52.0 | 101.0 | 1.0 | -18.0 | 102.0 | x | x | x
O=S(=O)(Nc1ncnc2sc3c(c12)CCC3)c1ccc2ccccc2c1 | 1.0 | x | 106.0 | 9.0 | -32.5 | 108.0 | x | x | x
COCCNC(=S)Nc1ccc2nc(N3CCN(C)CC3)cc(C)c2c1 | -7.0 | 25.0 | 116.0 | 13.0 | 12.3 | 104.0 | x | x | x
COc1ccccc1CCNC(=O)CNC(=O)c1ccc2ccccc2c1 | -0.4 | 9.8 | 97.0 | -3.0 | -25.4 | 100.0 | x | x | x
CC(C)(C)NC(=O)COC(=O)CNC(=O)c1cc(Cl)cc([N+](=O)[O-])c1 | -2.8 | -16.7 | 106.0 | 0.0 | -5.1 | 131.0* | 92.0 | -8.0 | 89.0
O=C(COC(=O)c1ccccc1SCC(=O)NC1CCS(=O)(=O)C1)NC1CCS(=O)(=O)C1 (stereo unspecified) | 7.6 | -3.9 | 1.0*[inhibitor] | -60.0 | -3.0 | 2.0*[inhibitor] | 91.0 | -9.0 | 86.0
CSCCC(NC(N)=O)C(=O)Nc1cccc(S(=O)(=O)N2CCOCC2)c1 (stereo unspecified) | 15.9 | -5.9 | 83.0 | -9.0 | -1.6 | 72.0*[inhibitor] | 98.0 | 0.0 | 102.0
COC(=O)c1sccc1NC(=O)COc1ccccc1Cl | -8.5 | 1.5 | 111.0 | -1.0 | -7.7 | 102.0 | x | x | x
Cc1ccc(C(=O)N[C@@H](C)CN2C3=NC[C@H](C(C)C)N3C[C@H]2Cc2ccc(O)cc2)cc1Br | -32.0 | 15.6 | 128.0 | 21.0 | 12.2 | 105.0 | x | x | x
O=C(CN1CCCC1)Nc1ccc(Oc2ccc(NC(=O)CN3CCCC3)cc2)cc1 | -8.7 | 39.4 | 1.0*[inhibitor] | -21.0 | 24.9 | 1.0*[inhibitor] | 128.0 | 21.0 | 106.0
COC(=O)CCCCCCCCC(O)C[N+]1(C)CCOCC1 (stereo unspecified) | 4.5 | -25.9 | 27.0*[inhibitor] | -47.0 | 3.6 | 22.0*[inhibitor] | 92.0 | -5.0 | 96.0
CCOC(=O)NN1C(=O)c2ccccc2NC1c1ccccc1 (stereo unspecified) | 6.4 | -2.8 | 105.0 | 1.0 | -3.0 | 149.0* | 119.0 | 15.0 | 107.0
C/C(=N\Nc1ccc(C(=O)O)cc1)c1ccc(Br)cc1 | -3.2 | -4.7 | 103.0 | -2.0 | -17.2 | 94.0 | x | x | x
Cc1ccc(-n2nc(-c3ccccc3)cc2Nc2ccccc2N)cc1 | -4.9 | 16.0 | 113.0 | 1.0 | -6.5 | 139.0* | 100.0 | -8.0 | 101.0
SMILES | NS3 helicase inh | T cruzi repl | MEKK2 WT-MEK5 | MEKK2mut PB1 HTS | DNA FID counter | MEKK3 PB1 HTS | MEKK2wt confirm | MEKK2mut confirm | MEKK3 confirm
O=C(O)c1cccc(-n2cccc2/C=C2/NC(=O)N(c3ccc(Cl)cc3)C2=O)c1 | 27.9 | x | 63.0*[inhibitor] | -7.0 | -36.2 | 74.0*[inhibitor] | 76.0 | -30.0 | 86.0
COc1cc(CNc2ccc(O)cc2)cc(Br)c1OCc1ccccc1F | 18.5 | 2.2 | 85.0 | 5.0 | 1.1 | 99.0 | x | x | x
COc1cc(/C=N/n2cnnc2)ccc1OCCOc1ccccc1 | -1.8 | 5.8 | 93.0 | -6.0 | -15.1 | 91.0 | x | x | x
Cc1cccc(OCC(=O)N/N=C/CC(C)c2ccccc2)c1C (stereo unspecified) | 1.6 | -8.2 | 94.0 | 0.0 | -9.7 | 95.0 | x | x | x
CSCCC(NS(=O)(=O)c1ccccc1)C(=O)OCc1cc(=O)oc2cc(O)ccc12 (stereo unspecified) | x | -13.1 | x | x | x | x | x | x | x
c1csc(CNc2ccc3c(c2)OCCO3)c1 | -4.7 | x | 98.0 | -1.0 | 2.0 | 131.0* | 93.0 | -6.0 | 94.0
Cc1cccc(OCc2nnc(SCC(=O)O)n2-c2ccccc2)c1 | 12.1 | 3.5 | 96.0 | -12.0 | -31.4 | 97.0 | x | x | x
Cc1ccc(-n2nc(C)c3c2OC(N)=C(C#N)C3c2ccco2)cc1 (stereo unspecified) | 23.4 | -4.9 | 106.0 | 5.0 | -11.5 | 103.0 | x | x | x
O=C(COC(=O)Cc1ccccc1[N+](=O)[O-])NCc1ccc(Cl)cc1 | -2.4 | 8.9 | 107.0 | 0.0 | 2.1 | 143.0* | 109.0 | 1.0 | 106.0
O=C(c1cc(-c2ccccn2)nc2ccc(Cl)cc12)N1CCN(CCc2ccccc2)CC1 | -1.0 | 0.9 | -4.0*[inhibitor] | -23.0 | -7.9 | -1.0*[inhibitor] | 97.0 | -2.0 | 97.0

Screens from PubChem BioAssay.
